Source: PubChem BioAssay
HSV replic up – HSV replication enhancement. HSV replication augmentation in cells, fold increase. maximum fold increase. 220,000 tested, 0.005% active. AID 1956; in the data active = maximum fold increase above about 1.5; inconclusive = no clear call, values can overlap the other calls; tested in PC3 cells
Arbovirus anti – antivirals against arbovirus infection; 200,000 tested, 0.37% active; arbovirus infection cell-based antiviral screen; inhibition, % at 10 µM; in the data active = inhibition above about 30%
ABCB1 block – human ABCB1 inhibition, ABCG2 as counter-screen | P08183 | CCRF-Adr cells, JC-1 efflux, flow cytometry | inhibition, % at 6.6 µM | 190,000 tested, 0.067% active | AID 1326; in the data active = inhibition above about 40%;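 note: 0% = vehicle and 100% = reference inhibitor; higher value means more JC-1 retained so stronger ABCB1 efflux block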
ABCG2 inh – human ABCG2 inhibition, ABCB1 as counter-screen; inhibition, % at 6.6 µM; Q9UNQ0; IgMXP3 cells, JC-1 efflux, flow cytometry; 190,000 tested, 0.1% active; AID 1325;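 active = inhibition above 80%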;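 note: 0% = DMSO and 100% = nicardipine control wells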
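Test system: ABCG2 IgMXP3 and barcoded ABCB1 CCRF-Adr cell mix; Schedule: cells with compound and JC-1, 10 min at 25 °C, rotating, no wash; Technique: flow cytometry of retained JC-1 fluorescence; Measure: % inhibition of efflux relative to nicardipine and DMSO; Controls: nicardipine high and DMSO low controls.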
Furin inh – blocks human furin protease activity. P09958. purified furin, fluorogenic substrate cleavage. inhibition, % at 20 µM or 30 µM. 220,000 tested, 0.061% active. AID 463115; in the data active = inhibition above about 25%
Target sequence (P09958 108-714 limits assumed): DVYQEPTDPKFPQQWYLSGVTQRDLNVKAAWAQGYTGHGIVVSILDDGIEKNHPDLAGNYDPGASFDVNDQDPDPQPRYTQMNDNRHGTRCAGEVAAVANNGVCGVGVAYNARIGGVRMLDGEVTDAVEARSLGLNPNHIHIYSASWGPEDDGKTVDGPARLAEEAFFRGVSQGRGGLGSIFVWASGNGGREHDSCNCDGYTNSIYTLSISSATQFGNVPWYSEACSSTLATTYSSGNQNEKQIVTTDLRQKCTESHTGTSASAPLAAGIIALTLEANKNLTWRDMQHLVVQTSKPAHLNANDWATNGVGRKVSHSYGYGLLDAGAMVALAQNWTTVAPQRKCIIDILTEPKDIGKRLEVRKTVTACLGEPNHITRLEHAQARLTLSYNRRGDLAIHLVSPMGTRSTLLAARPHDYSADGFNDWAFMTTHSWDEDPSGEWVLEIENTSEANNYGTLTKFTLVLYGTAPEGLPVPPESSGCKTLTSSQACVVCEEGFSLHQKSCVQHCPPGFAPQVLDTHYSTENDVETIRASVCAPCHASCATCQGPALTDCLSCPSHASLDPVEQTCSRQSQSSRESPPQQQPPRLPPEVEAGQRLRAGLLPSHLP
p47phox inh – inhibitors of human p47phox binding; P14598; p47phox/p22phox peptide binding, fluorescence polarization, 2 h; inhibition, % at 24.7 µM; 220,000 tested, 0.53% active; AID 1274;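 active = inhibition above about 30%, limit read from the data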;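 note: 0% = p47phox with labelled peptide and 100% = labelled peptide alone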
The depositor's hits bear a star; i = inactive; u = inconclusive; x = not tested or not shown; + = active, no number; ! = not active in a repeat. Compounds with a hit are over-represented: about 0.95% of the library has one in this group of screens.

SMILES	HSV replic up	Arbovirus anti	ABCB1 block	ABCG2 inh	Furin inh	p47phox inh
O=C(c1ccc2c(c1)OCO2)N1CCC(Cc2ccccc2)CC1	i	x	x	x	-0.2	1.1
CCOC(=O)CCc1c(C)nc2cc(-c3ccccc3OC)[nH]n2c1=O	i	-9.3	-0.9	-0.7	-17.1	-7.5
O=S(=O)(c1ccc(Cl)c(C(F)(F)F)c1)N1CCN(c2ccccn2)CC1	i	14.1	0.9	3.6	-18.8	-12.3
O=C(NCC1(N2CCOCC2)CCCCC1)c1cccc(S(=O)(=O)N2CCc3ccccc3C2)c1	i	-13.6	2.8	5.8	-10.4	-56.9
Cc1nn(-c2cc(C(F)(F)F)ccc2Cl)c2nc(C(F)(F)F)[nH]c(=O)c12	i	42.0*	-0.2	-4.5	-8.4	-4.1
CCOc1cc2[nH]c(=S)n(CCC(=O)NCc3ccc(OC)cc3)c(=O)c2cc1OCC	x	0.7	0.6	1.2	-16.9	35.1*
COc1ccc(C2=CC(c3ccc(C)cc3)n3nnnc3N2)cc1 (stereo not drawn)	i	37.8*	0.6	7.7	-9.9	-9.1
COc1cc(NC(=O)CCC(=O)OCCCC(F)(F)C(F)(F)F)nc(OC)n1	i	-1.8	0.5	2.8	-16.2	-9.8
CCOC(=O)c1ccc(-c2ccc(/C=N/NC(=O)CN(c3cccc(C)c3)S(C)(=O)=O)o2)cc1	i	9.7	-0.7	17.6	-15.0	31.2*
COc1ccc(/C=N/NC(=O)CN(C2=NS(=O)(=O)c3ccccc32)c2ccccc2)cc1	i	-1.7	0.1	-6.2	-7.8	30.6*
O=C(c1ccc(S(=O)(=O)N2CCCCC2)cc1)N1CCc2ccccc2C1	i	-1.0	-0.1	0.0	-18.9	13.9
Fc1ccccc1Nc1nc(-c2ccncc2)nc2ccccc12	i	1.6	0.6	5.7	-9.0	-39.0
CCOC(=O)COc1ccc(S(=O)(=O)c2ccc(OCC(=O)OCC)cc2)cc1	i	4.2	0.4	1.1	-23.7	5.0
CN1CCN(C2=Nc3ccccc3Oc3ccc(Cl)cc32)CC1	i	3.4	0.9	2.3	-12.8	38.5*!
O=C(CN(C(=O)c1ccccc1Cl)N1C(=O)C2C3C=CC(C3)C2C1=O)c1cccs1 (stereo not drawn)	i	0.1	1.2	4.4	-22.2	-2.9
Cc1c(C(=O)C(=O)N2CC=C(c3ccccc3)CC2)c2ccccc2n1C	u	-6.6	0.5	3.3	-14.3	-59.2
Cc1cc(C)nc(N(C#N)Cc2cccc(Cl)c2)n1	i	-6.3	0.9	9.7	-29.3	-23.0
CCc1cccc(C)c1NC(=O)CN(C)Cc1ccc(Br)cc1	i	42.1*	1.5	14.0	-19.4	-4.7
C/C=C(\C)C(=O)Nc1cccc(C2=NOC3(C2)C[C@H](C(N)=O)N(C(=O)C(c2ccccc2)c2ccccc2)C3)c1 (stereo partly drawn)	i	x	x	x	-21.2	-4.9
COc1ccc(C(=O)NCC(=O)N2CCc3ccccc3C2)cc1	i	6.1	1.6	13.5	-17.1	78.7*
CC1(c2nnc(-c3ccc(F)cc3)o2)CC(c2ccncc2)=NO1 (stereo not drawn)	i	x	x	x	x	x
CCC1=NN2C(=N)/C(=C\c3ccc(SCc4ccco4)o3)C(=O)N=C2S1	u	62.2*	0.1	-0.5	-4.2	-152.2
COc1ccc(N=C2SC(C(N)=O)CC(=O)N2Cc2ccc3c(c2)OCO3)cc1 (stereo not drawn)	i	x	x	x	-26.8	-5.5
Cc1ccc(C)c(S(=O)(=O)N2CCN(C(C)C(=O)Nc3ccccc3-c3ccccc3)CC2)c1 (stereo not drawn)	i	31.5*	5.1	5.9	-3.9	-10.4
CCCc1cc(=O)oc2cc(C)cc(O)c12	i	9.2	0.4	1.7	-19.3	146.9*
SMILES	HSV replic up	Arbovirus anti	ABCB1 block	ABCG2 inh	Furin inh	p47phox inh
COc1ccc(/C=N/n2c(=O)[nH]c3c([nH]c4ccc(C)cc43)c2=O)cc1CN1CCOCC1	i	5.4	0.4	2.0	32.2*	-4.5
CS(=O)(=O)N1CCc2cc(C(=O)N3CCCC3)ccc21	i	5.7	0.1	0.2	-28.2	20.1
CCN1C(=O)CCC(C(=O)O)C1c1ccc(OC)cc1 (stereo not drawn)	i	x	x	x	-12.4	9.8
CCCCCCCCCCCCCCCC[n+]1ccc(C(N)=O)cc1	i	-37.9	0.5	5.5	2.1	101.0*
O=C(COc1cc(O)c2c(=O)cc(-c3ccccc3)oc2c1)c1ccc(F)cc1	i	11.1	5.0	70.6	-11.0	31.7*
O=C(/C=C/c1cccs1)Nc1scc(-c2ccccc2)c1C(=O)O	i	73.8*	-1.1	-2.4	-4.6	-93.2
Cc1ccc(Cn2cc(SCC(N)=O)c3ccccc32)cc1	i	5.1	0.9	1.4	-32.6	37.1*
COCc1cc(C)nc(N/N=C/c2ccc(-c3ccc(Cl)cc3[N+](=O)[O-])o2)c1C#N	i	-0.8	0.8	8.5	-14.2	40.2*
CCOC(=O)CN1C(=O)N[C@@H](c2ccccc2)[C@H](C(C)=O)[C@H]1C	i	x	x	x	x	x
CCc1ccccc1NC(=O)C1CC(c2ccc(F)cc2)=NO1 (stereo not drawn)	i	3.7	1.9	19.6	-22.7	33.0*
COCCCn1c(=O)/c(=C\c2ccc(OC(F)F)c(OC)c2)s/c1=C(/C#N)C(=O)NCCOC	u	x	x	x	-29.8	-16.4
Cc1ccc(/C=C2\SC(=S)N(/N=C/c3cc([N+](=O)[O-])ccc3O)C2=O)o1	i	-2.8	-1.6	-5.8	-5.5	-10.1
O=C(O)CC/C(=C\c1ccc(N2CCCC2)c([N+](=O)[O-])c1)c1nc2ccccc2s1	i	53.7*	-0.6	0.2	-14.1	-6.0
CCCCCCCCCC(=O)N[C@H](CN1CCOCC1)[C@H](O)c1ccccc1	i	x	x	x	x	x
CS(=O)(=O)c1nsc2nc(=O)c(/C=C3\C=Nc4ccccc43)c(N)n12	i	46.4*	-1.1	0.0	-20.5	-11.8
CCN(Cc1ccccc1)Cc1nnnn1Cc1ccccc1	i	-4.1	2.3	10.4	-14.5	2.6
CCOc1ccc2noc3c2c1C(=O)c1ccccc1-3	u	-16.0	2.9	5.0	-6.2	44.2*
CN(CCN1CCOCC1)Cc1nc(-c2ccccc2)no1	i	-3.0	0.0	0.0	-22.7	0.2
CC(=O)Nc1cc(C(=O)OC(C(=O)c2ccccc2)c2ccccc2)ccc1C (stereo not drawn)	x	-2.9	0.1	0.0	-14.5	49.1*
COc1ccc(/C=C(/C#N)C(=O)Nc2cc(C)ccc2C)cc1C(=O)O	x	3.3	0.0	0.5	-3.9	163.3*
CCCCCc1ccc(OCCC[n+]2ccccc2)c(CCCCC)c1	i	x	x	x	-4.6	-3.8
COc1cc(C(=O)NCCOc2ccc(F)cc2)c(Br)c(OC)c1OC	i	0.2	0.9	6.5	-7.9	-4.8
COc1ccc(C(C)=O)cc1COC(=O)CNC(=O)c1ccc(Cl)cc1	i	0.0	0.9	15.1	-2.0	193.7*
Cn1c(N)c(C(=O)COC(=O)C2CC(=O)N(Cc3ccccc3)C2)c(=O)n(C)c1=O (stereo not drawn)	i	3.2	-0.2	-0.7	-30.1	x
COC(=O)c1ccccc1NC(=O)C1CC(c2ccc(F)cc2)=NO1 (stereo not drawn)	i	5.3	0.7	5.9	-16.6	-1.0
CCCC1=NN2C(=N)/C(=C\c3cc(C)n(-c4cccc(C)c4)c3C)C(=O)N=C2S1	i	32.5*	-0.2	-2.4	-7.9	-12.8
O=C(NNC1CC(=O)N(c2ccc(Br)cc2)C1=O)c1ccccn1 (stereo not drawn)	i	0.2	0.4	1.1	-21.6	-13.1
C/C(N)=C(/C#N)C(=O)CSc1nnc(-c2ccccc2)n1C	i	x	x	x	-15.1	-8.5
